How the values were obtained:
Eclipta prostrata = assay: Herbicidal activity against Eclipta prostrata assessed as growth inhibition at 150 g ai/ha using post-emergence protocol under greenhouse conditions measured 15 days after compound treatment; format: functional; conditions: 360 h, read-out: GI
Summary of the method: (§1)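 Post-emergence greenhouse spray on pot-grown broadleaf weeds at the 2-leaf stage. Formulation concentrates were diluted with water. Soil was clay, pH 6.5, 1.6% organic matter, 37.3% clay particles, CEC 12.1 mol/kg. The rate was total active ingredient divided by pot surface area. Untreated seedlings and DMF-treated seedlings served as controls.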

Chenopodium album = assay: Herbicidal activity against Chenopodium album assessed as growth inhibition at 150 g ai/ha using post-emergence protocol under greenhouse conditions measured 15 days after compound treatment; format: functional; conditions: 360 h, read-out: GI; summary of the method: as §1
Amaranthus retroflexus = assay: Herbicidal activity against Amaranthus retroflexus assessed as growth inhibition at 150 g ai/ha using post-emergence protocol under greenhouse conditions measured 15 days after compound treatment; format: functional; conditions: 360 h, read-out: GI; summary of the method: as §1
Brassica juncea = assay: Herbicidal activity against Brassica juncea assessed as growth inhibition at 150 g ai/ha using post-emergence protocol under greenhouse conditions measured 15 days after compound treatment; format: functional; conditions: 360 h, read-out: GI; summary of the method: as §1
Setaria viridis = assay: Herbicidal activity against Setaria viridis assessed as growth inhibition at 150 g ai/ha using post-emergence protocol under greenhouse conditions measured 15 days after compound treatment; format: functional; conditions: 360 h, read-out: GI
Summary of the method: (§2)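 Grass weeds were grown in pots in the greenhouse and sprayed post-emergence at the 1-leaf stage. The spray was formulation concentrate diluted in water. Soil was clay, pH 6.5, 1.6% organic matter, 37.3% clay particles, CEC 12.1 mol/kg. The g.ai/ha rate was active ingredient over pot surface area. Controls were untreated and DMF-treated seedlings.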

Echinochloa crus-galli = assay: Herbicidal activity against Echinochloa crus-galli (barnyard grass) assessed as growth inhibition at 150 g ai/ha using post-emergence protocol under greenhouse conditions measured 15 days after compound treatment; format: functional; conditions: 360 h, read-out: GI; summary of the method: as §2
Digitaria sanguinalis = assay: Herbicidal activity against Digitaria sanguinalis (hairy crabgrass) assessed as growth inhibition at 150 g ai/ha using post-emergence protocol under greenhouse conditions measured 15 days after compound treatment; format: functional; conditions: 360 h, read-out: GI; summary of the method: as §2
[1] = target: T1, Protoporphyrinogen oxidase (Homo sapiens, UniProt P50336); assay: Inhibition of Homo sapiens (human) protoporphyrinogen oxidase; conditions: read-out: Ki
T1 sequence (P50336 whole entry): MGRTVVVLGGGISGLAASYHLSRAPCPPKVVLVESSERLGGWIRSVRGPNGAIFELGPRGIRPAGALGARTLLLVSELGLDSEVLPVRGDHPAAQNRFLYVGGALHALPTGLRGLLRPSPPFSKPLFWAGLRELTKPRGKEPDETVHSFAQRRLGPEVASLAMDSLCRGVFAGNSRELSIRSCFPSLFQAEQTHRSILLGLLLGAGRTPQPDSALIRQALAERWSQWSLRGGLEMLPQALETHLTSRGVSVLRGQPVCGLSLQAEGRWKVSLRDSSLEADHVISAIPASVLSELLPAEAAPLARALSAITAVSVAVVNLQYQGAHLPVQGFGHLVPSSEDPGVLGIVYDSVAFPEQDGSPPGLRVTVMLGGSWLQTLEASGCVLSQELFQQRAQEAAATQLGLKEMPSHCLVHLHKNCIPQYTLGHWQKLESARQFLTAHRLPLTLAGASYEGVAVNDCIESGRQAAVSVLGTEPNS

Row | Ki [1] [µM] | SMILES | inhibition of growth at 150 g/ha (Eclipta prostrata) [%] | inhibition of growth at 150 g/ha (Chenopodium album) [%] | inhibition of growth at 150 g/ha (Amaranthus retroflexus) [%] | inhibition of growth at 150 g/ha (Brassica juncea) [%] | inhibition of growth at 150 g/ha (Setaria viridis) [%] | inhibition of growth at 150 g/ha (Echinochloa crus-galli) [%] | inhibition of growth at 150 g/ha (Digitaria sanguinalis) [%]
1 | 0.53 | O=C1C2=C(CCCC2)C(O)N1c1cc(OCc2cccc(Cl)c2)c(Cl)cc1F (stereo not drawn) | 50 | 50 | 50 | 50 | < 50 | < 50 | < 50
2 | 7.45 | C=CCOc1cc(N2C(=O)C3=C(CCCC3)C2O)c(Cl)cc1Cl (stereo not drawn) | 50 | 50 | 50 | 50 | < 50 | < 50 | < 50
3 | 1.03 | C=CCOc1cc(N2C(=O)C3=C(CCCC3)C2O)c(F)cc1Cl (stereo not drawn) | 50 | > 80 | > 80 | 50 | < 50 | < 50 | < 50
4 | 359 | CCOc1cc(Cl)c([N+](=O)[O-])cc1N1C(=O)C2=C(CCCC2)C1O (stereo not drawn) | 50 | 50 | > 80 | < 50 | < 50 | < 50 | < 50
5 | 41.4 | C=CCOC1C2=C(CCCC2)C(=O)N1c1cc(O)c(Br)cc1F (stereo not drawn) | 50 | 50 | 50 | < 50 | < 50 | 50 | 50
6 | 1.03 | COC1C2=C(CCCC2)C(=O)N1c1cc(OCc2cccc(Cl)c2)c(Cl)cc1F (stereo not drawn) | 50 | 50 | 50 | 50 | < 50 | 50 | < 50
7 | 4.49 | COc1cc(N2C(=O)C3=C(CCCC3)C2OC)c(F)cc1Cl (stereo not drawn) | 50 | > 80 | > 80 | 50 | 50 | 50 | 50
8 | 66.6 | C=CCOC1C2=C(CCCC2)C(=O)N1c1cc(OCc2cccc(Cl)c2)c(Cl)cc1F (stereo not drawn) | 50 | < 50 | > 80 | < 50 | < 50 | < 50 | 50
9 | 33.1 | C=CCOc1cc(N2C(=O)C3=C(CCCC3)C2OCC=C)c(F)cc1Cl (stereo not drawn) | > 80 | > 80 | 100 | 100 | > 80 | 50 | > 80
10 | 7.02 | C=CCOC1C2=C(CCCC2)C(=O)N1c1cc(OCC)c(Cl)cc1F (stereo not drawn) | 100 | 100 | 100 | 50 | 50 | 50 | 50
11 | 87.9 | O=C1NC(=O)c2cc(Cl)ccc21 [4-CHLORO-PHTHALIMIDE] |  |  |  |  |  |  | 
12 |  | Cc1nn(-c2cc(NS(C)(=O)=O)c(Cl)cc2Cl)c(=O)n1C(F)F [SULFENTRAZONE] | 100 | 100 | 100 | 100 | > 80 | < 50 | < 50
